Values after ≈ are worked out from the molar mass of the structure shown.
Assays:
[1] = Thermodynamic solubility of compound in water measured after 15 mins RP-HPLC analysis; format: physicochemical; conditions: read-out: Therm_solubility
HCT-116 = experiment: Antiproliferative activity against human HCT-116 cells assessed as cell growth at 1 uM measured after 3 days by [3H]-thymidine incorporation assay relative to control; format: functional; conditions: HCT-116, 72 h, time 3 day, read-out: Activity
Method in brief: (§1)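 HCT116 and MDA-MB-231 cells from ATCC, seeded at 3000 cells/well, exposed to inhibitor for three days; 0.04 µCi 3H-thymidine added per well 5 h before harvest onto glass fibre filters, incorporation counted by scintillation and expressed relative to untreated controls. Triplicate wells, at least two independent experiments. Single-point screen at 1 µM; IC50 determined from varying concentrations.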

MDA-MB-231 = experiment: Antiproliferative activity against human MDA-MB-231 cells assessed as cell growth at 1 uM measured after 3 days by [3H]-thymidine incorporation assay relative to control; format: functional; conditions: MDA-MB-231, 72 h, time 3 day, read-out: Activity; method in brief: as §1

SMILES	solubility thermodynamic at 0.25 h [1] [µg/mL]	growth at 1 µM (HCT-116) [%]	growth at 1 µM (MDA-MB-231) [%]
COc1cccc(NC(=O)c2sc3nc4c(cc3c2N)CN(Cc2ccccc2)CC4)c1	0.3 (≈ 0.675 µM)	85.2	90.7
Cc1nc2sc(C(=O)Nc3ccnc4ccccc34)c(N)c2cc1C(C)O (stereo not given)	18.5 (≈ 49 µM)	93.6	107
CC(=O)c1cc2c(N)c(C(=O)Nc3cccc(C(F)(F)F)c3C)sc2nc1C	1.17 (≈ 2.87 µM)	106	67.7
Cc1ccccc1NC(=O)c1sc2nc3c(cc2c1N)CN(Cc1ccccc1)CC3	0.26 (≈ 0.607 µM)	96.4	109
COc1ccc(NC(=O)c2sc3nc(C)c(C(C)=O)cc3c2N)cc1	0.13 (≈ 0.366 µM)	82.9	84.6
Nc1c(C(=O)Nc2cccc3ccccc23)sc2nc3c(cc12)COCC3	4 (≈ 10.7 µM)	100	78.3
CC(=O)c1cc2c(N)c(C(=O)Nc3cccc4cccnc34)sc2nc1C	3 (≈ 7.97 µM)	97	86.7
COc1ccc(NC(=O)c2sc3nc4c(cc3c2N)COCC4)cc1	3.19 (≈ 8.98 µM)	80.1	83.9
Cc1nc2sc(C(=O)Nc3cccc4ccncc34)c(N)c2cc1C(C)O (stereo not given)	10.1 (≈ 26.6 µM)	83.1	94.6
COc1ccc(NC(=O)c2sc3nc(C)c(C(C)O)cc3c2N)cc1 (stereo not given)	1.79 (≈ 5.01 µM)	97.5	114
Nc1c(C(=O)Nc2ccccc2)sc2nc3c(cc12)COCC3	1.03 (≈ 3.17 µM)	91.5	98.9
Nc1c(C(=O)Nc2ccnc3ccccc23)sc2nc3c(cc12)C(=O)CCC3	0.64 (≈ 1.65 µM)	101	107
Cc1ccccc1NC(=O)c1sc2nc3c(cc2c1N)CN(C)CC3	5.61 (≈ 15.9 µM)	101	95.3
CC(=O)c1cc2c(N)c(C(=O)Nc3cccc4ccncc34)sc2nc1C	1.06 (≈ 2.82 µM)	108	101
COc1cccc(NC(=O)c2sc3nc(C)c(C(C)=O)cc3c2N)c1	1.1 (≈ 3.09 µM)	96.5	96
CC(=O)c1cc2c(N)c(C(=O)Nc3ccccn3)sc2nc1C	0.45 (≈ 1.38 µM)	91.7	92.9
Cc1ccccc1NC(=O)c1sc2nc3c(cc2c1N)COCC3	7.52 (≈ 22.2 µM)	101	103
Nc1c(C(=O)Nc2ccnc3ccccc23)sc2nc3c(cc12)CN(Cc1ccccc1)CC3	3.83 (≈ 8.23 µM)	82.8	104
Nc1c(C(=O)Nc2cccc3c2OCCO3)sc2nc3c(cc12)C(=O)CCC3	0.12 (≈ 0.303 µM)	18.6	17.8
Cc1nc2sc(C(=O)Nc3ccc4c(c3)OCCO4)c(N)c2cc1C(C)O (stereo not given)	0.27 (≈ 0.7 µM)	94.9	105
COc1ccc(NC(=O)c2sc3nc4c(cc3c2N)CN(Cc2ccccc2)CC4)cc1	0.197 (≈ 0.443 µM)	87.4	94.1
CC(=O)c1cc2c(N)c(C(=O)Nc3ccc4c(c3)OCCO4)sc2nc1C	0.19 (≈ 0.496 µM)	104	103
Nc1c(C(=O)Nc2cccc3ccncc23)sc2nc3c(cc12)CN(Cc1ccccc1)CC3	2.79 (≈ 5.99 µM)	103	108
CC(=O)c1cc2c(N)c(C(=O)Nc3ccccc3C)sc2nc1C	1.49 (≈ 4.39 µM)	110	97.1
Nc1c(C(=O)Nc2ccccc2)sc2nc3c(cc12)CN(C(=O)OCc1ccccc1)CC3	1.93 (≈ 4.21 µM)	3.1	17.5
CC(=O)c1cc2c(N)c(C(=O)Nc3ccncc3)sc2nc1C	0.45 (≈ 1.38 µM)	103	97.2
COc1ccc(NC(=O)c2sc3nc4c(cc3c2N)CN(C)CC4)cc1	2.17 (≈ 5.89 µM)	98.9	90.3
COc1cccc(NC(=O)c2sc3nc4c(cc3c2N)CN(Cc2ccccc2)CC4)c1C	1.89 (≈ 4.12 µM)	101	106
CN1CCc2nc3sc(C(=O)Nc4cccc5ccccc45)c(N)c3cc2C1	2.17 (≈ 5.59 µM)	93.5	89
CC(=O)c1cc2c(N)c(C(=O)Nc3ccccc3)sc2nc1C	3 (≈ 9.22 µM)	109	120

From ChEMBL document CHEMBL4706708, “Improving the solubility of anti-proliferative thieno[2,3-b]quinoline-2-carboxamides” (Bioorg Med Chem, 2021)
